Consider one molecule from ChEMBL document CHEMBL4145531, “Synthesis of novel Chlorin e6-curcumin conjugates as photosensitizers for photodynamic therapy against pancreatic carcinoma” (Eur J Med Chem, 2018).

Molecules are shown by their SMILES. Activity calls are given as the source filed them. The calls are words filed in the database; no cut-off is given here.

Series [1] can be described thus: Dark toxicity in human AsPC1 cells assessed as reduction in cell viability after 72 hrs by MTT assay. Format: cell-based. In a few lines: (§1)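 AsPC-1 cells were grown in RPMI-1640, and MIA PaCa-2 and PANC-1 in DMEM, each with 10% FBS and 1% penicillin/streptomycin. 5.0 x 10^3 cells were seeded and left overnight at 37 °C. They were exposed to 0-300 µM compound for 3h without laser irradiation, then held 72h in the dark at 37 °C, 5% CO₂. Viability was read by MTT.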
(In general: Tetrazolium assays rely on reduction of a dye to a coloured formazan, in cell work by metabolically active cells.)

Series [2] relates to ASPC1. Kind of series: Phototoxicity in human AsPC1 cells assessed as reduction in cell viability preincubated for 3 hrs followed by 9 J/cm2 laser light irradiation and measured after 72 hrs by MTT assay. Format: functional, cell-based. Conditions: ASPC1, light or radiation study. In short, it runs like this: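 Cells were seeded at 5.0 x 10^3 per well and incubated overnight at 37 °C. AsPC-1 was in RPMI-1640 and MIA PaCa-2/PANC-1 in DMEM, with 10% FBS. Cells took up compound for 3h, then received 660 nm laser light (50 mW, 9 J/cm²).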

Series [3] in a line: Selectivity index, ratio of IC50 for dark toxicity in human AsPC1 cells to IC50 for phototoxicity in human AsPC1 cells. Format: cell-based. Conditions: read-out: Ratio IC50. In a few lines:
(§2)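 The ratio is the dark-toxicity IC50 over the phototoxicity IC50 in the same cell line, both from 72h MTT. The dark arm received no light. The photo arm was irradiated at 660 nm, 50 mW, 9 J/cm² after 3h compound exposure.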

Series [4] in a line: Selectivity index, ratio of IC50 for dark toxicity in human MIAPaCa2 cells to IC50 for phototoxicity in human MIAPaCa2 cells. The format is cell-based, MIA PaCa-2. Conditions: read-out: Ratio IC50. In short, it runs like this:
as §2

A short description of series [5]: Dark toxicity in human PANC1 cells assessed as reduction in cell viability after 72 hrs by MTT assay. The format is cell-based, PANC-1. In a few lines: as §1
Series [6] has as its system ASPC1. Kind of series: Phototoxicity in human AsPC1 cells assessed as induction of apoptosis by measuring live cells at 20 nM preincubated for 3 hrs followed by 9 J/cm2 laser light irradiation and measured after 24 hrs by Annexin V-FITC/propidium iodide staining based flow cytometry (reference value: 91.51%). The format is functional. Background: In flow cytometry, cells or beads pass a laser one at a time.

The subject of series [7] is ASPC1. Kind of series: Phototoxicity in human AsPC1 cells assessed as induction of apoptosis by measuring late apoptotic cells at 20 nM preincubated for 3 hrs followed by 9 J/cm2 laser light irradiation and measured after 24 hrs by Annexin V-FITC/propidium iodide staining based flow cytometry (reference value: 0.41%). Format: functional.
In series [8] the test system is ASPC1. Kind of series: Phototoxicity in human AsPC1 cells assessed as induction of apoptosis by measuring late apoptotic cells at 40 nM preincubated for 3 hrs followed by 9 J/cm2 laser light irradiation and measured after 24 hrs by Annexin V-FITC/propidium iodide staining based flow cytometry (reference value: 0.41%). Format: functional.
The test system of series [9] is ASPC1. Kind of series: Phototoxicity in human AsPC1 cells assessed as induction of apoptosis by measuring upregulation of Bax expression at 20 to 40 nM preincubated for 3 hrs followed by 9 J/cm2 laser light irradiation and measured after 24 hrs by Western blot analysis. The format is functional, cell-based. In short, it runs like this: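 Cells in six-well plates were exposed to compound for 3h and irradiated at 660 nm (50 mW, 9 J/cm²), then incubated 24h. Lysis was on ice in modified RIPA buffer (pH 7.4) with protease inhibitors. After clearing at 10,000g for 10 min at 4 °C, proteins were separated by 10% SDS-PAGE, blotted and detected by ECL.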
(In general: A western blot detects proteins with antibodies after separation by electrophoresis.)

Broadly, the IC50 is the concentration needed to halve the response being measured. For the molecule `C=Cc1c(C)c2cc3nc(c(CC(=O)OC)c4[nH]c(cc5nc(cc1[nH]2)C(C)=C5CC)c(C)c4C(=O)NCCOCCOCCNC(=O)CCCC(=O)Oc1ccc(/C=C/C(=O)CC(=O)/C=C/c2ccc(O)c(OC)c2)cc1OC)C(CCC(=O)OC)C3C` (centres undefined), the IC50 at 72 h in series [1] is 186 µM; in [5] it was over 300 µM. In addition, the IC50 with ASPC1 [2] was found to be 0.04 µM. The selectivity ratio in series [3] stood at 4650; in series [4], 2370. In addition, the Activity is 77.38% in the series on ASPC1 [6], 6.1% in the series with ASPC1 [7] and 10.77% with ASPC1 [8]. Further, the result in the series on ASPC1 [9] was Active.
